SIAE primary – inhibitors of human sialic acid acetylesterase SIAE; Q9HAT2; SIAE FP-Rh probe binding, fluorescence polarization; inhibition, % at 9.66 µM; 0.69% of 370,000 active; AID 1053197;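 active means inhibition above a cutoff: mean of compounds within the control limits plus 3 SD of those, cut at about 17% in these data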;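 further: 0% = plate median of compound wells and 100% = probe without SIAE protein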
TCR-CD3 inh – inhibitors of human TCR-CD3 interaction; 0.37% of 360,000 active; inhibition, % at 9.4 µM; TAMRA-labeled TCR probe fluorescence, biochemical; AID 651800; in the data active means inhibition above about 19%;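 further: recombinant mutant TCR 2C K166C tagged with TAMRA read by polarization; 0% = receptor in buffer alone and 100% = receptor with positive control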
ATG4B inh – inhibitors of human ATG4B cysteine protease; Q9Y4P1; ATG4B cleavage of LC3-PLA2, NBD-HPC fluorescence, 1 h; inhibition, % at 8.33 µM; 0.51% of 340,000 active; in the data active means inhibition above about 40%
Target sequence (Q9Y4P1 whole entry, looked up): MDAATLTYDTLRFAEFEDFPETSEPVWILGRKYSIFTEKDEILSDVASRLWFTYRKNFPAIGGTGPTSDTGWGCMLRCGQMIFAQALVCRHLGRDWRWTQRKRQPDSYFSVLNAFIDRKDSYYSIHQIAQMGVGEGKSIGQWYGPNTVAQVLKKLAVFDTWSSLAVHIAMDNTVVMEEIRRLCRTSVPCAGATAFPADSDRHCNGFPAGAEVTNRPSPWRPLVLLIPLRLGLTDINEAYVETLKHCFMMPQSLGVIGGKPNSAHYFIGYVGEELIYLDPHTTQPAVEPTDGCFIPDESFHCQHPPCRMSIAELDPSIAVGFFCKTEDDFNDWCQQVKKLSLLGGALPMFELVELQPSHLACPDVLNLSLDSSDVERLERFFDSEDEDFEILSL
mABHD4 FP – ABHD4 (mouse) inhibition, primary FP screen. purified mABHD4, FP-Rh probe fluorescence polarization. inhibition, % at 8.92 µM. 0.54% of 370,000 active. AID 720543;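 active means inhibition exceeding the mean over every tested compound plus 3 SD, cut at about 30% in these data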;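 further: 0% = plate median of compound wells and 100% = S159A mutant with DMSO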
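system = mouse ABHD4 enzyme, wild type | medium = HEPES pH 7.0, NaCl, Pluronic buffer | also added = FP-Rh probe | incubation = Enzyme–compound pre-incubation 45 min, then probe 60 min, both 25 °C | technique = fluorescence polarization, excitation 525 nm, emission 598 nm, BODIPY TMR filters | controls = S159A mutant high control, sample median low control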
PRMT1 FP inh – PRMT1 (human) inhibition, primary screen | Q99873 | recombinant PRMT1, activity-based probe fluorescence polarization | inhibition, % at 2.79 µM | 1.3% of 370,000 active | AID 652257;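 active means inhibition above about 21% made by adding two undisclosed values, limit read from the data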
HTRA1 inh – blocks human HTRA1 serine peptidase; AID 504803; recombinant HTRA1, FP-rhodamine activity-based probe, fluorescence polarization; 0.5% of 340,000 active; inhibition, % at 5.96 µM; Q92743; in the data active means inhibition above about 36%;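 further: 0% = enzyme with DMSO and 100% = wells lacking enzyme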
HTRA1 conf – confirmation of human HTRA1 inhibitors; shares compounds with HTRA1 inh; recombinant HTRA1, FP-rhodamine activity-based probe, fluorescence polarization; inhibition, % at 5.96 µM; 66% of 1,600 active; AID 540248;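 active means mean inhibition over three repeats above a set limit taken from the earlier primary screen, cut at about 37% in these data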;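 further: 0% = HTRA1 with DMSO and 100% = wells lacking HTRA1; inhibitors block probe binding so polarization drops and inhibition rises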
Numbers without * were called inactive; . = no result given. Sampled rows, rich in hits. Any-hit rate of the full collection: about 2.9%.

SMILES	SIAE primary	TCR-CD3 inh	ATG4B inh	mABHD4 FP	PRMT1 FP inh	HTRA1 inh	HTRA1 conf
O=C1NC(=O)C(=Cc2ccc(Cl)cc2Cl)S1	-5.5	-1.0	4.6	-38.5	5.8	-40.6	.
CCOc1ccc(-n2c(SCc3cccc4ccccc34)nnc2-c2ccc(C)cc2)cc1	6.8	.	.	-7.2	-1.0	.	.
COCCn1c(C)cc(/C=N/NC(=O)c2cc3ccccc3cc2O)c1C	.	.	-13.9	.	.	43.6*	20.7
COc1cc(NC(=O)NC2CCCCN(Cc3ccc(Cl)cc3)C2=O)cc(OC)c1 (centres undefined)	-1.3	.	.	-8.9	0.6	.	.
O=C1CC(NCc2ccncc2)C(=O)N1c1ccccc1 (centres undefined)	2.3	-6.2	9.0	9.8	8.6	0.6	.
CCCCC(=O)NC(=S)NNC(=O)c1ccc(OC)cc1	-0.5	10.3	-7.1	6.8	7.7	2.7	.
COc1ccc(NC(=O)CN2C(=O)C(C)Oc3ccccc32)cc1 (centres undefined)	-3.5	-0.7	-0.6	5.0	-4.5	0.9	.
CCN(CC)c1ccc(C=Nc2ccc(N(C)C)cc2)c(O)c1	2.9	1.8	-0.9	25.9	24.9*	38.2*	-15.3
CCN(CC)C(=O)C1=C(C)N(CCCN2CCCC2=O)C(=O)C(CC(=O)NCc2cccs2)C1 (centres undefined)	4.2	-0.4	.	5.4	3.5	4.3	.
Cc1cc(NS(=O)(=O)c2ccc(NC(=O)Cc3ccc(Cl)c(Cl)c3)cc2)on1	-10.2	.	.	4.4	4.6	.	.
CCOc1ccc(C(=O)CCC(=O)Nc2ncccc2O)cc1	7.4	-5.3	6.6	8.3	5.5	-5.9	.
O=C(Cn1nnc(-c2ccccc2)n1)N/N=C/c1cc([N+](=O)[O-])ccc1O	-0.3	16.3	13.3	4.2	0.3	6.8	.
COc1cc2c(cc1NC(=O)CSc1nnc(-c3cccc(Cl)c3)n1-c1ccccc1)oc1ccccc12	0.3	.	.	0.2	0.1	.	.
O=C(NCCNc1ccc([N+](=O)[O-])cc1)c1cccc(Br)c1	-11.4	-5.7	-5.1	-5.4	1.6	1.2	.
Cc1ccc(Nc2c(-c3ccccn3)nc3cc(C)ccn23)cc1	8.2	4.0	25.2	9.6	-4.8	43.7*	61.5*
CCC(=O)NC(c1ccco1)c1cc(Cl)c2cccnc2c1O (centres undefined)	10.1	-1.4	-4.7	18.3	2.7	55.7*	63.5*
O=C(NCc1ccc(Cl)cc1)O[C@H]1CC[C@@]23CCCN2C(=O)CCC[C@H]3C1	-1.6	.	.	1.3	-6.3	.	.
COc1ccc(N2CCN(CCNS(=O)(=O)c3ccc(F)cc3)CC2)cc1	3.6	.	.	1.6	0.3	.	.
Cc1oc2c(O)c(O)ccc2c(=O)c1-c1cnn(-c2ccccc2)c1	5.4	9.8	0.8	21.7	26.3*	60.8*	92.3*
CC(C)CC(=O)/C=C/n1c(=S)oc2ccccc21	5.6	4.5	0.1	-6.0	-1.6	1.0	.
Cc1ccc(Nc2c([N+](=O)[O-])ccc3c2=NC2(CCCCC2)N=3)cc1	16.6	-11.3	3.1	14.9	4.9	37.1*	74.6*
Cc1ccc(Nc2c(-c3ccccn3)nc3ccc(C)cn23)cc1	8.3	-4.0	0.0	10.7	-1.3	55.3*	57.5*
Cc1cccc(C(=O)N/N=C/c2coc3ccccc3c2=O)c1	0.4	-10.8	35.9	0.8	-1.4	-2.5	.
C#CCN1CC(N(C)CCO)CS1(=O)=O (centres undefined)	-0.5	.	.	-0.2	-3.4	.	.
CC(=O)NC(c1cc(Cl)c2cccnc2c1O)C(C)C (centres undefined)	3.0	-0.2	-4.7	13.9	-0.9	52.9*	72.5*
SMILES	SIAE primary	TCR-CD3 inh	ATG4B inh	mABHD4 FP	PRMT1 FP inh	HTRA1 inh	HTRA1 conf
COc1cc(/C=N/NC(=O)c2cc3ccccc3cc2O)ccc1OCCN1CCCCC1	10.8	1.0	-1.9	28.6	-2.5	48.2*	25.4
O=C(N/N=C/c1ccccc1O)c1ccc2c(c1)OCO2	-13.6	0.2	0.3	-12.1	3.4	18.4	.
CCC(=O)NC(c1ccc(OC)cc1)c1cc(Cl)c2cccnc2c1O (centres undefined)	14.8	2.0	-4.2	8.5	-2.7	59.3*	72.5*
COc1cc(O)c2c(=O)c3c(O)ccc(O)c3oc2c1	4.0	5.8	-29.1	28.4	-0.4	54.7*	0.3
Cc1ccccc1C(C)NS(=O)(=O)c1ccc2c(c1)OCCO2 (centres undefined)	-3.0	3.0	2.9	1.1	-1.3	40.0*	34.2
O=C(N/N=C/c1ccc([N+](=O)[O-])o1)c1sc2ccccc2c1Cl	-0.8	6.6	7.7	27.3	15.3	52.1*	55.3*
COc1ccc(-n2cc(COC(=O)NCCc3ccccc3)nn2)cc1	0.3	.	.	0.4	-1.6	.	.
C[C@H]1/C=C/CC(=O)N[C@@H](c2ccccc2)[C@@H](C)/C=C/CC(=O)N[C@H]1c1ccccc1	1.8	.	.	-3.2	-4.1	.	.
COC(=O)C[C@@H]1CC[C@H]2[C@@H](COc3ccc(NC(=O)Nc4ccccc4C)cc3C(=O)N2C)O1	0.1	.	.	6.9	2.0	.	.
COc1ccccc1C(=O)NC1CCCCN(Cc2ccc(C)cc2)C1=O (centres undefined)	-2.5	.	.	-1.1	-2.8	.	.
CCCCC(=O)NC(c1ccco1)c1cc(Cl)c2cccnc2c1O (centres undefined)	10.5	-2.3	12.4	11.6	-1.6	59.0*	64.9*
CN1CCN(c2cc(-c3cc(O)c4ncccc4c3)ccn2)CC1	3.8	-5.6	-0.4	19.2	0.9	47.4*	61.8*
CCN(CC)CC(=O)Nc1sc(C)c(C)c1C(=O)c1ccc(C)cc1	2.2	-1.3	2.0	15.4	3.9	-11.7	.
Cc1ccc(NC(=O)C2SC(=Nc3ccccc3)C(C(=O)Nc3ccc(Cl)cc3)=C2N)cc1 (centres undefined)	.	.	-4.6	.	.	-51.8	.
CN(C)c1ccc(C=c2c3ccccc3n3c2c2c([n+]3C)CCCC2)cc1	-3.6	-7.8	32.3	7.7	3.7	52.8*	54.8*
Cc1ccn2c(Nc3ccc4c(c3)OCO4)c(-c3ccccn3)nc2c1	25.1*	7.4	10.8	21.5	15.2	64.0*	74.6*
COc1ccc2cc(CO)n(C)c2c1	11.0	6.5	7.9	1.8	-0.4	41.8*	22.6
CCOC(=O)COn1c(=O)c(-c2cccs2)[n+]([O-])c2ccccc21	-0.5	-6.5	-10.0	7.8	7.5	42.0*	10.0
Cc1csc(NC(=O)c2ccc(COc3cccc(F)c3)o2)n1	-0.8	.	.	-9.4	2.2	.	.
COc1ccc2nc(N=NC3=C(O)CC(C)(C)CC3=O)sc2c1	-3.5	4.9	1.2	26.5	-2.8	52.9*	58.3*
